According to ChEMBL document CHEMBL4011627, “Hepatitis C Virus NS3/4A Protease Inhibitors Incorporating Flexible P2 Quinoxalines Target Drug Resistant Viral Variants” (J Med Chem, 2017):

Key:
[1] = Inhibition of HCV genotype 1a NS3/4A protease using Ac-DE-Dap(QXL 520)-EE-Abu-psi-[COO]AS-C(5-FAMsp)-NH2 as substrate preincubated for 1 hr followed by substrate addition; set-up: species or system Hepatitis C virus subtype 1a
Method in brief: (§1)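 Protease domain at 2 nM preincubated 1 h at room temperature with inhibitor titrations (at least 12 concentrations) in 50 mM Tris, 5% glycerol, 10 mM DTT, 0.6 mM LDAO, 4% DMSO. Reaction started with fluorogenic substrate (200 nM final) and followed kinetically (ex 485/em 530 nm). Three independent data sets, fit globally to the Morrison equation for Ki.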

[2] = target: Hepatitis C virus serine protease, NS3/NS4A (Hepatitis C virus, UniProt A3EZI9+D2K2A8, D168A); assay: Inhibition of HCV genotype 1a NS3/4A protease D168A mutant using Ac-DE-Dap(QXL 520)-EE-Abu-psi-[COO]AS-C(5-FAMsp)-NH2 as substrate preincubated for 1 hr followed by substrate addition; set-up: species or system Hepatitis C virus subtype 1a
Method in brief: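 NS3/4A protease domain at 2 nM pre-incubated 1 h at room temperature with increasing inhibitor (at least 12 concentrations) in 50 mM Tris, 5% glycerol, 10 mM DTT, 0.6 mM LDAO, 4% DMSO. Reaction started with FRET substrate (final 200 nM), monitored kinetically (ex 485/em 530 nm). Three independent data sets; global Morrison fit for Ki.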

[3] = system: Hepatitis C virus; assay: Antiviral activity against HCV genotype 1b Con1 harboring HCV genotype 1a H77 NS3 infected in human HuH7 cells assessed as inhibition of viral replication after 96 hrs by luciferase reporter gene assay; format: functional, cell-based, Hepacivirus hominis; conditions: genotype 1b Con1, Huh-7, 96 h
[4] = system: Hepatitis C virus; assay: Antiviral activity against HCV genotype 1b Con1 harboring HCV genotype 1a H77 NS3 R155K mutant infected in human HuH7 cells assessed as inhibition of viral replication after 96 hrs by luciferase reporter gene assay; format: functional, cell-based, Hepacivirus hominis; conditions: genotype 1b Con1, Huh-7, 96 h
[5] = system: Hepatitis C virus; assay: Antiviral activity against HCV genotype 1b Con1 harboring HCV genotype 1a H77 NS3 A156T mutant infected in human HuH7 cells assessed as inhibition of viral replication after 96 hrs by luciferase reporter gene assay; format: functional, cell-based, Hepacivirus hominis; conditions: genotype 1b Con1, Huh-7, 96 h
[6] = system: Hepatitis C virus; assay: Antiviral activity against HCV genotype 1b Con1 harboring HCV genotype 1a H77 NS3 D168A mutant infected in human HuH7 cells assessed as inhibition of viral replication after 96 hrs by luciferase reporter gene assay; format: functional, cell-based, Hepacivirus hominis; conditions: genotype 1b Con1, Huh-7, 96 h
[7] = system: Hepatitis C virus; assay: Antiviral activity against HCV genotype 1b Con1 harboring HCV genotype 1a H77 NS3 D168V mutant infected in human HuH7 cells assessed as inhibition of viral replication after 96 hrs by luciferase reporter gene assay; format: functional, cell-based, Hepacivirus hominis; conditions: genotype 1b Con1, Huh-7, 96 h
[8] = Inhibition of HCV genotype 3a NS3/4A protease using Ac-DE-Dap(QXL520)-EE-Abu-psi-[COO]AS-C(5-FAMsp)-NH2 as substrate preincubated for 1 hr followed by substrate addition; set-up: species or system Hepatitis C virus subtype 3a; method in brief: as §1

| Structure (SMILES) | Ki [1] [nM] | Ki [2] [nM] | EC50 [3] [nM] | EC50 [4] [nM] | EC50 [5] [nM] | EC50 [6] [nM] | EC50 [7] [nM] | Ki [8] [nM] |
| --- | --- | --- | --- | --- | --- | --- | --- | --- |
| COc1ccc2nc(C(C)C)c(O[C@@H]3C[C@H]4C(=O)N[C@]5(C(=O)NS(=O)(=O)C6CC6)C[C@H]5/C=C\CCCCC[C@H](NC(=O)OC5CCCC5)C(=O)N4C3)nc2c1 | 1.44 | 161 | 0.48 | 7.63 | 32.1 | 7.96 | 30.1 | – |
| COc1ccc2nc(Cl)c(O[C@@H]3C[C@H]4C(=O)N[C@]5(C(=O)NS(=O)(=O)C6(C)CC6)C[C@H]5/C=C\CCCCC[C@H](NC(=O)OC(C)(C)C)C(=O)N4C3)nc2c1 | 1.11 | 77.7 | 0.18 | 0.4 | 8.86 | 1.07 | 0.49 | 53.6 |
| CCc1nc2ccccc2nc1O[C@@H]1C[C@H]2C(=O)N[C@]3(C(=O)NS(=O)(=O)C4CC4)C[C@H]3/C=C\CCCCC[C@H](NC(=O)OC(C)(C)C)C(=O)N2C1 | 7.18 | 190 | 0.46 | 1.81 | 10.6 | 8.55 | 14 | – |
| COc1ccc2nc(C(F)(F)F)c(O[C@@H]3C[C@H]4C(=O)N[C@]5(C(=O)NS(=O)(=O)C6CC6)C[C@H]5/C=C\CCCCC[C@H](NC(=O)OC(C)(C)C)C(=O)N4C3)nc2c1 | 13.3 | 157 | 1.98 | 3.45 | 36.2 | 16.8 | 17.1 | 344 |
| COc1ccc2nc(C(C)C)c(O[C@@H]3C[C@H]4C(=O)N[C@]5(C(=O)NS(=O)(=O)C6CC6)C[C@H]5/C=C\CCCCC[C@H](NC(=O)OC(C)(C)C)C(=O)N4C3)nc2c1 | 4.27 | 239 | 1.43 | 5.02 | 25.7 | 15.3 | 23.7 | – |
| COc1ccc2nc(C)c(O[C@@H]3C[C@H]4C(=O)N[C@]5(C(=O)NS(=O)(=O)C6CC6)C[C@H]5/C=C\CCCCC[C@H](NC(=O)OC5CCCC5)C(=O)N4C3)nc2c1 | 0.93 | 31.9 | 0.11 | 0.89 | 2.88 | 2.63 | 4.32 | 147 |
| COc1ccc2nc(C)c(O[C@@H]3C[C@H]4C(=O)N[C@]5(C(=O)NS(=O)(=O)C6(C)CC6)C[C@H]5/C=C\CCCCC[C@H](NC(=O)OC5CCCC5)C(=O)N4C3)nc2c1 | 1.13 | 36.3 | 0.13 | 1.09 | 3.99 | 2.16 | – | 121 |
| CCc1nc2ccccc2nc1O[C@@H]1C[C@H]2C(=O)N[C@]3(C(=O)NS(=O)(=O)C4CC4)C[C@H]3/C=C\CCCCC[C@H](NC(=O)OC3CCCC3)C(=O)N2C1 | 1.99 | 107 | 0.24 | 4.28 | 24.6 | 7.5 | 19.3 | – |
| COc1ccc2nc(C(F)(F)F)c(O[C@@H]3C[C@H]4C(=O)N[C@]5(C(=O)NS(=O)(=O)C6CC6)C[C@H]5/C=C\CCCCC[C@H](NC(=O)OC5CCCC5)C(=O)N4C3)nc2c1 | 7.55 | 115 | 4.86 | 7.97 | 117 | 15.1 | 24 | 757 |
| COc1ccc2nc(C(C)C)c(O[C@@H]3C[C@H]4C(=O)N[C@]5(C(=O)NS(=O)(=O)C6(C)CC6)C[C@H]5/C=C\CCCCC[C@H](NC(=O)OC5CCCC5)C(=O)N4C3)nc2c1 | 1.34 | 156 | 0.59 | 6.83 | 27.6 | 7.91 | 18.2 | – |
| COc1ccc2nc(C(F)(F)F)c(O[C@@H]3C[C@H]4C(=O)N[C@]5(C(=O)NS(=O)(=O)C6(C)CC6)C[C@H]5/C=C\CCCCC[C@H](NC(=O)OC5CCCC5)C(=O)N4C3)nc2c1 | 8.14 | 110 | 4.04 | 6.9 | 75.9 | 8.46 | 11.4 | 433 |
| COc1ccc2nc(C(C)C)c(O[C@@H]3C[C@H]4C(=O)N[C@]5(C(=O)NS(=O)(=O)C6(C)CC6)C[C@H]5/C=C\CCCCC[C@H](NC(=O)OC(C)(C)C)C(=O)N4C3)nc2c1 | 0.58 | 211 | 1.86 | 4.14 | 21.2 | 11.9 | 18.1 | – |
| COc1ccc2nc(Cl)c(O[C@@H]3C[C@H]4C(=O)N[C@]5(C(=O)NS(=O)(=O)C6(C)CC6)C[C@H]5/C=C\CCCCC[C@H](NC(=O)OC5CCCC5)C(=O)N4C3)nc2c1 | 0.44 | 25.7 | 0.15 | 0.56 | 4.32 | 0.97 | 1.09 | 61 |
| COc1ccc2nc(C)c(O[C@@H]3C[C@H]4C(=O)N[C@]5(C(=O)NS(=O)(=O)C6(C)CC6)C[C@H]5/C=C\CCCCC[C@H](NC(=O)OC(C)(C)C)C(=O)N4C3)nc2c1 | 3.6 | 52 | 0.3 | 0.8 | 1.57 | 2.37 | 1.6 | 119 |
| COc1ccc2nc(C)c(O[C@@H]3C[C@H]4C(=O)N[C@]5(C(=O)NS(=O)(=O)C6CC6)C[C@H]5/C=C\CCCCC[C@H](NC(=O)OC(C)(C)C)C(=O)N4C3)nc2c1 | 3.4 | 50.9 | 0.39 | 1.17 | 5.95 | 4.24 | 3.17 | 152 |
| COc1ccc2nc(C(F)(F)F)c(O[C@@H]3C[C@H]4C(=O)N[C@]5(C(=O)NS(=O)(=O)C6(C)CC6)C[C@H]5/C=C\CCCCC[C@H](NC(=O)OC(C)(C)C)C(=O)N4C3)nc2c1 | 5.77 | 118 | 1.52 | 2.3 | 20.5 | 8.64 | 8.31 | 231 |
| COc1ccc2nc(Cl)c(O[C@@H]3C[C@H]4C(=O)N[C@]5(C(=O)NS(=O)(=O)C6CC6)C[C@H]5/C=C\CCCCC[C@H](NC(=O)OC5CCCC5)C(=O)N4C3)nc2c1 | 0.49 | 30.6 | 0.15 | 0.59 | 3.55 | 1.32 | 1.55 | 85.6 |
| COc1ccc2nc(Cl)c(O[C@@H]3C[C@H]4C(=O)N[C@]5(C(=O)NS(=O)(=O)C6CC6)C[C@H]5/C=C\CCCCC[C@H](NC(=O)OC(C)(C)C)C(=O)N4C3)nc2c1 | 1.07 | 39.8 | 0.16 | 0.44 | 16.2 | 1.42 | 0.73 | 67.5 |
